Source: PubChem BioAssay (Sanford-Burnham Center for Chemical Genomics)
Shown are actives, neighbours in structure and some others; about 2.3% of the full set was active somewhere.
MT1-MMP act inh – blockers of MT1-MMP proenzyme processing, primary screen, HT1080 RFP-PRO-GFP cells, GFP/RFP fluorescence | 0.061% of 360,000 active | Matrix metalloproteinase-14 (Homo sapiens), P50281 | GFP/RFP ratio change, % at 20 µM | AID 651647, 2012 | GFP/RFP ratio fluorescence, overnight; percent of plate control window, DMSO zero;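 active = GFP/RFP ratio change of at least 30% with cell ATP level not reduced by more than half and red fluorescence within 50% of control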
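Test system: HT1080 cells expressing an RFP-PRO-GFP fluorescent reporter construct / Compound dosing: single-point 20 µM compound, 1% DMSO / Schedule: cells overnight before dosing, compound overnight, 37 °C, 5% CO2 / Evaluation: GFP/RFP fluorescence ratio / Control set: DMSO and RFP-L50D-GFP cell wells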
SKN-1 inh – suppressors of acrylamide-induced Pgst-4::GFP reporter in worms, primary screen, SKN-1 inhibitor project, whole organism, uHTS, GFP/RFP fluorescence ratio, strain VP596; inhibition, % at 21.8 µM; C. elegans VP596 Pgst-4::GFP/RFP ratio, 24 h; 0.49% of 360,000 active;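 active = interference check ratio from 0.5 to 1.5 plus GFP to RFP signal ratio inhibition reaching or exceeding a fixed threshold, cut at about 30% in these data, passing the limit was not always enough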
MPTP inh – mitochondrial permeability transition pore inhibitors, primary screen, biochemical, isolated mouse mitochondria, absorbance; Ca2+ swelling absorbance, 30 min; inhibition, % at 10 µM; 1.4% of 360,000 active; AID 602449, 2012;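 active = inhibition of 50% or more, scaled per plate between neutral and stimulator controls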;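 note: 0% = DMSO wells given calcium and 100% = 1 mM EGTA wells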
ATG4B inh – ATG4B protease inhibitors, primary screen, biochemical, fluorescence, uHTS; Cysteine protease ATG4B (Homo sapiens), Q9Y4P1; ATG4B cleavage of LC3-PLA2, NBD-HPC fluorescence, 1 h; inhibition, % at 8.33 µM; 0.51% of 340,000 active; AID 504462, 2011; in the data active = inhibition above about 40%
Target sequence (Q9Y4P1 whole entry, looked up): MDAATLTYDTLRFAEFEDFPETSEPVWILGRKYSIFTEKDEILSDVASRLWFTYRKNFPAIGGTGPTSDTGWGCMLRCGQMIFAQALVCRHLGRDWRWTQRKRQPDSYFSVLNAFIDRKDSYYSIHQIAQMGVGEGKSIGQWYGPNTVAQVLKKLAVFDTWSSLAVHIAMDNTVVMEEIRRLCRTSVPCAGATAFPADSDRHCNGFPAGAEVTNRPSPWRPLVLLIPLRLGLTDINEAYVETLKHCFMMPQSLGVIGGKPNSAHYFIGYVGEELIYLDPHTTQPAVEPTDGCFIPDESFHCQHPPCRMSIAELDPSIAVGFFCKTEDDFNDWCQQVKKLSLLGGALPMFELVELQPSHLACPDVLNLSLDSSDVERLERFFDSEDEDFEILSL
Rh123 counter – fluorescence retest of MPTP screen hits in isolated mitochondria, single concentration | shares compounds with MPTP inh | membrane potential, Rhodamine 123 fluorescence | inhibition, % at 10 µM | 78% of 5,000 active; in the data active = inhibition above about 22%;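 note: 0% = DMSO vehicle and 100% = positive control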
MPTP abs DR – mitochondrial permeability transition pore inhibitors, dose response, biochemical, absorbance, uHTS hits; shares compounds with MPTP inh; isolated mitochondria swelling; IC50, µM; 58% of 780 active; AID 651561, 2012; in the data active = IC50 below about 20 µM
MPTP counter DR – fluorescent counter-screen in isolated mitochondria, dose response, counter-screen for MPTP inhibitor project, biochemical, fluorescence, uHTS hits; 49% of 780 active; IC50, µM; isolated mitochondria counterscreen, fluorescence read-out; shares compounds with MPTP inh; in the data active = IC50 below about 80 µM
Active calls of the source: *; i = inactive; x = no result given; ! = not active in a repeat.

SMILES	MT1-MMP act inh	SKN-1 inh	MPTP inh	ATG4B inh	Rh123 counter	others
Cc1ccc(NC(=O)C(C)N=C2NS(=O)(=O)c3ccccc32)cc1F (stereo unspecified)	2	0	87*	1	88*
CN(C)CC/C=C1/c2ccccc2Sc2ccc(Cl)cc21	-7	-5	95*!	23	-8
CCCCC(=O)NC(NC(=S)N1CCOCC1)C(Cl)(Cl)Cl (stereo unspecified)	3	-13	0	9	x
CCN(C(=O)COC(=O)c1ccc(S(=O)(=O)N2CCCc3ccccc32)cc1)C1CCS(=O)(=O)C1 (stereo unspecified)	2	4	-1	-12	x
CCN(CC)S(=O)(=O)c1ccc(NN=C2CCN(C)CC2)c([N+](=O)[O-])c1	4	8	-2	-3	x
O=C(CSc1nc(Nc2ccccc2)nc(N2CCOCC2)n1)Nc1ccc([N+](=O)[O-])cc1	-10	2	74*	-8	70*
CC(NC(=O)Nc1cccc([N+](=O)[O-])c1)(C(F)(F)F)C(F)(F)F	3	22	106*	9	102*
COc1ccc(NC(=O)CCC(=O)c2ccc(F)cc2)cc1	0	-2	1	-1	x
COc1ccc(C=C2SC(=S)NC2=O)cc1	-3	14	18	-8	x
O=C(Nc1ccc2ccccc2c1)C(c1ccccc1)C1CCCC1 (stereo unspecified)	-17	9	79*	2	62*
NC(N)=NN=C(c1ccc(F)cc1)c1ccc(C(F)(F)F)cc1	21	-16	70*	2	-13	MPTP abs DR=4.8*;MPTP counter DR=41*
O=C(Nc1nc(-c2cc3ccccc3o2)cs1)c1ccc(S(=O)(=O)N2CCCC2)cc1	-8	6	63*	-11	82*
c1ccc(CNc2c3c(nc4ncnn24)CCC3)cc1	-2	-8	0	6	x
CN(C)CC(O)c1ccc(C=Cc2ccc(Cl)cc2)cc1 (stereo unspecified)	3	53*	97*	2	-11	MPTP abs DR=17*;MPTP counter DR=>80
COc1ccc(-c2cc(C3CCN(c4ccc(C(C)=O)cc4[N+](=O)[O-])CC3)[nH]n2)cc1	-1	-8	84*	-8	81*
O=C(CCN1CCCCCC1)c1ccccc1	7	-12	-2	-3	x
Clc1cccc(Nc2nc(-c3ccncc3)nc3ccccc23)c1	1	-4	69*	-2	83*
Nc1nc(NC(=O)c2cccnc2)nn1-c1ccccc1	4	4	-4	1	x
COc1cc(NC(=O)c2cc(-c3ccc(C)cc3)on2)cc(OC)c1OC	-3	0	1	6	x
COc1ccc(CN2CCN(CCCCOc3ccc(Cl)cc3)CC2)c(OC)c1OC	-1	12	66*	7	29*
O=C(Cc1ccc([N+](=O)[O-])cc1)Nc1cc(C(F)(F)F)cc(C(F)(F)F)c1	-1	-13	77*	3	98*
Cc1cccc(Nc2c3c(nc4ccccc24)CCC3)c1	4	8	78*	12	74*
COc1ccc2nc(SCC(=O)N3CCN(c4ccc(F)cc4)CC3)c(C#N)cc2c1	-5	5	2	-5	x
CC(C)(C)C(=O)c1cnc(Nc2ccccc2Cl)s1	5	-10	2	19	x
Cc1cc(C2=NNC(=NC3CC3)SC2)c(C)n1-c1c(C)n(C)n(-c2ccccc2)c1=O	-3	-7	1	-5	x
SMILES	MT1-MMP act inh	SKN-1 inh	MPTP inh	ATG4B inh	Rh123 counter	others
O=C1Nc2ccccc2C(O)(C(=O)NCc2ccco2)N1c1ccccc1 (stereo unspecified)	2	-14	0	-16	x
O=C(Nc1ccncc1)Nc1cccc(Cl)c1Cl	-6	17	5	-6	x
O=C(Nc1ccc(N2CCCCC2)c(S(=O)(=O)Nc2ccccc2Cl)c1)c1cccnc1	1	15	2	-9	x
CCNC(=S)Nc1ccc(C)c(S(=O)(=O)Nc2ccccc2OC)c1	1	-3	3	6	x
NNC(=O)c1csc(-c2ccc(C(F)(F)F)cc2Cl)n1	-1	-5	1	0	x
CCOc1ccc(N(C(=O)Cn2nnc3ccccc32)C(C(=O)NC(C)(C)CC)c2cccn2C)cc1 (stereo unspecified)	-5	3	-3	-10	x
Cc1cc(C)nc(/N=C(\N)Nc2ccc(CC(=O)OC(C)C)cc2)n1	-1	0	50*	4	59*
COC(=O)COc1ccc(S(=O)(=O)NCc2ccncc2)cc1	-4	13	85*	-10	87*
CCNc1ccc(S(=O)(=O)N(C)C)cc1NCC(=O)Nc1ccc(F)c(Cl)c1	-2	11	59*	7	70*
Cc1ccc(CNC(=O)C2(C)CCN2C(=O)Cc2ccc(C(C)(C)C)cc2)cc1 (stereo unspecified)	8	-8	0	x	x
COCc1cc(C)nc(OCC(=O)N/N=C/c2cc(C)n(-c3c(C)cccc3C)c2C)c1C#N	-5	10	56*	4	0	MPTP abs DR=7.9*;MPTP counter DR=>80
O=C(NC(=S)Nc1nc(-c2ccccc2)cs1)c1cncc(Br)c1	7	0	74*	-13	75*
CCOC(=O)C1CCN(C(=O)CCCn2nc(C)c3c(C)n(-c4ccc(C)cc4)nc3c2=O)CC1	6	1	0	-2	x
CCOc1ccccc1NC(=S)NCc1ccco1	-6	12	2	-1	x
Cn1cnc([N+](=O)[O-])c1Sc1nc(N)nc2c1ncn2Cc1ccccc1	5	20	0	2	x
S=C(NCCc1ccccc1)Nc1ccccc1N1CCOCC1	4	5	1	1	x
O=C(NCc1cn(-c2ccccc2)nc1-c1ccccc1)c1ccc([N+](=O)[O-])cc1	0	8	53*	-10	63*
Cc1cc(C)cc(NC(=O)Nc2ccc3c(c2)CCC3)c1	1	2	53*	8	94*
O=C(CC12CCC(CC1)C2)NCc1ccc2c(c1)OCO2	-1	-6	0	-2	x
O=C1C(Cl)=C(Nc2ccccc2O)C(=O)N1CCc1ccccc1	-31	-2	61*	11	60*
Cc1cc(C)c(O)c(CN(C)Cc2cc(Cl)cc(Cl)c2O)c1	-4	5	94*	1	87*
O=S(=O)(c1ccccc1Cl)N1CCC(O)(c2ccc3c(c2)OCO3)CC1	5	-9	0	-7	x
